Experiments:
[1] = Cytotoxicity against African green monkey Vero cells at 10 uM after 4 days by fluorescence assay; type: toxicity, cell-based; conditions: chlorocebus sabaeus, 96 h
Summary of the method: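 GFP-expressing Vero cells (stably transfected with pEGFP-N1), maintained in MEM with 10% heat-inactivated FBS, L-glutamine, pyruvate and geneticin. Seeded at 3.3 × 10^4 cells/ml onto compound at […] (so in the source), then incubated 4 days at 37 °C, 5% CO2. Read by bottom fluorescence (ex 530/em 590 nm) as percent cytotoxicity. Ellipticine positive control; 0.5% DMSO negative control.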

Plasmodium falciparum [2] = test: Antimalarial activity against multidrug-resistant Plasmodium falciparum K1 infected human erythrocytes assessed as reduction in parasite viability after 24 hrs by [3H]-hypoxanthine incorporation assay; type: functional
Summary of the method: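 K1 parasites cultured in RPMI-1640 with 25 mM HEPES, 25 mM NaHCO3, 10% […] human serum and erythrocytes at 37 C, 3% CO2. Early ring-stage culture (1% parasitemia, 1.5% Hct) was exposed to compounds in duplicate for 24 h, then [3H]hypoxanthine was added for a further 18-20 h. Incorporation was scintillation-counted, and IC50 (50% growth reduction) was taken from fitted curves. The vehicle was 0.5% DMSO.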

[3] = Cytotoxicity against African green monkey Vero cells after 72 hrs by MTT assay; type: toxicity, cell-based, Chlorocebus sabaeus
Summary of the method: (§1)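 Dose-response MTT assay in cells grown in DMEM with 10% FBS, penicillin and streptomycin at 37 °C, 5% CO2. Cells were precultured 16–18 h, then exposed to compound for 72 h. MTT was added for 3 h, formazan dissolved in DMSO, and absorbance read at 570 nm. Gefitinib positive control; 0.5% DMSO negative control.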

[4] = target: T1, Tyrosine-protein kinase JAK3 (Homo sapiens, UniProt P52333); test: Inhibition of human JAK3 using poly (Glu:Tyr) as substrate
T1 sequence (P52333 whole entry): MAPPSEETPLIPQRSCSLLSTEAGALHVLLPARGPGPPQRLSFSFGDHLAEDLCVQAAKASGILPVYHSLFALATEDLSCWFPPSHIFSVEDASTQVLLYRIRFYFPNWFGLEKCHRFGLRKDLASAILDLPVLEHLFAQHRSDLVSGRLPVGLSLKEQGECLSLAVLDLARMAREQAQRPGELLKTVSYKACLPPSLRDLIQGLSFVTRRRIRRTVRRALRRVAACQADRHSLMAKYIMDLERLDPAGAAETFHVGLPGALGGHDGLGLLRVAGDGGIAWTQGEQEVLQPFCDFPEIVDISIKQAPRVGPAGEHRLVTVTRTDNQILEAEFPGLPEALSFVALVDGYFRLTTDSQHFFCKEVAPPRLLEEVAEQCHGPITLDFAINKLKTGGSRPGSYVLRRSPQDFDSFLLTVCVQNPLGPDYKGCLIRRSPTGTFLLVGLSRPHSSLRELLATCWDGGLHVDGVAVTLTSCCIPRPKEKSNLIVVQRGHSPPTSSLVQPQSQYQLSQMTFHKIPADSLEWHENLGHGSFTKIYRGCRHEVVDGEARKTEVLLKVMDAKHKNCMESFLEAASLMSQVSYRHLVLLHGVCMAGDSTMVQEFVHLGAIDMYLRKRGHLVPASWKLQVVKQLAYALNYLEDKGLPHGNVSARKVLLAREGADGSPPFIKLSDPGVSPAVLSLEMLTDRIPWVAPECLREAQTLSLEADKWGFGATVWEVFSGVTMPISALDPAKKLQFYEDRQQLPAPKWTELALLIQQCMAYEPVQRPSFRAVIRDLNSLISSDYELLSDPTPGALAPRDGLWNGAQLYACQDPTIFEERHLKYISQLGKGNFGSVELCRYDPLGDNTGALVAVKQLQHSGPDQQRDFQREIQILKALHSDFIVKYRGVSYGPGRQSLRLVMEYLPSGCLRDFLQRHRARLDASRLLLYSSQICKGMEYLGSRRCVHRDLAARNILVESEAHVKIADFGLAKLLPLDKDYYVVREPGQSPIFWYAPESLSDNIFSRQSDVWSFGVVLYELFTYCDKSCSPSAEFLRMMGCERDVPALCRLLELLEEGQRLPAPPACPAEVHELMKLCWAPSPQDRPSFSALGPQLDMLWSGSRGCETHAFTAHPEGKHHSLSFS
Summary of the method: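 Antibody Beacon tyrosine kinase fluorescence assay, run as for EGFR. Reaction held 3 ng JAK3 enzyme, 0.1 mg/ml poly(Glu:Tyr) and 0.1 mg/ml ATP.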

[5] = Cytotoxicity against human A549 cells after 72 hrs by MTT assay; type: toxicity, cell-based; summary of the method: as §1
[6] = target: Epidermal growth factor receptor (Homo sapiens, UniProt P00533); test: Inhibition of human EGFR using poly (Glu:Tyr) as substrate measured for 1.5 hrs by oregon green 488 dye-based fluorescence assay
[7] = target: Tyrosine-protein kinase JAK2 (Homo sapiens, UniProt O60674); test: Inhibition of human JAK2 using poly (Glu:Tyr) as substrate
Summary of the method: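 Antibody Beacon tyrosine kinase fluorescence assay, run as for EGFR. Reaction held 10 ng JAK2 enzyme, 0.1 mg/ml poly(Glu:Tyr) and 0.1 mg/ml ATP.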

[8] = Cytotoxicity against human HepG2 cells at 10uM; type: toxicity, cell-based; conditions: hepg2, 10 µM
Plasmodium falciparum [9] = test: Antimalarial activity against Plasmodium falciparum 3D7 by high throughput screening assay; type: functional

Sequence of Tyrosine-protein kinase JAK2 (O60674 whole entry): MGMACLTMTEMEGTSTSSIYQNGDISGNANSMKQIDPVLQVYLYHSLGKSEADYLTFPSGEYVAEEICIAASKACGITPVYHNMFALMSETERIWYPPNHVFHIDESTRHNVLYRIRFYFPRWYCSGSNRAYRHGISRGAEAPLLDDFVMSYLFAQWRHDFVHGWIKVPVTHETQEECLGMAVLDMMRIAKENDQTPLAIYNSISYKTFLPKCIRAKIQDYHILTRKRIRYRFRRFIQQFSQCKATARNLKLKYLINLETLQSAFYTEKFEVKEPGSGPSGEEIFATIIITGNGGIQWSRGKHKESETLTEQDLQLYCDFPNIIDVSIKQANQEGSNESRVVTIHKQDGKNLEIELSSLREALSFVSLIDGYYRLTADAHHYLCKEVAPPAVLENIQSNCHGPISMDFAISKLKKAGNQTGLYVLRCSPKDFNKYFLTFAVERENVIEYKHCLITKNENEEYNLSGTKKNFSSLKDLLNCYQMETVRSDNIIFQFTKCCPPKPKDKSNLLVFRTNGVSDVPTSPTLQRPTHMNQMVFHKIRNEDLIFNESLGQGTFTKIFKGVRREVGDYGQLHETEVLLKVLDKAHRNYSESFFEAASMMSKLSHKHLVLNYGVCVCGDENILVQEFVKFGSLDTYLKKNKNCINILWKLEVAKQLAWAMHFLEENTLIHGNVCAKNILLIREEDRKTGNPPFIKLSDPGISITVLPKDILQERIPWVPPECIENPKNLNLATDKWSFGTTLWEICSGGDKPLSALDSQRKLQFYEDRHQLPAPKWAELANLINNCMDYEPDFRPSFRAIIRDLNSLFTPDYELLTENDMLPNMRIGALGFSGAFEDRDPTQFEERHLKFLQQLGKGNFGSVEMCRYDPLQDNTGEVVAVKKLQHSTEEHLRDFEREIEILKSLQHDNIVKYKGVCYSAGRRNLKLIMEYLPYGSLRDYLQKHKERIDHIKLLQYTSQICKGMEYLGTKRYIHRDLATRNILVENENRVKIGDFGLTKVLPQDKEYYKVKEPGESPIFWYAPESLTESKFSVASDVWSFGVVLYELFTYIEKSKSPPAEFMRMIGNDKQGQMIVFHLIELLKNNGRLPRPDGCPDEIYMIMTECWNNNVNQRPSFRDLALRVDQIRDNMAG
Sequence of Epidermal growth factor receptor (P00533 whole entry): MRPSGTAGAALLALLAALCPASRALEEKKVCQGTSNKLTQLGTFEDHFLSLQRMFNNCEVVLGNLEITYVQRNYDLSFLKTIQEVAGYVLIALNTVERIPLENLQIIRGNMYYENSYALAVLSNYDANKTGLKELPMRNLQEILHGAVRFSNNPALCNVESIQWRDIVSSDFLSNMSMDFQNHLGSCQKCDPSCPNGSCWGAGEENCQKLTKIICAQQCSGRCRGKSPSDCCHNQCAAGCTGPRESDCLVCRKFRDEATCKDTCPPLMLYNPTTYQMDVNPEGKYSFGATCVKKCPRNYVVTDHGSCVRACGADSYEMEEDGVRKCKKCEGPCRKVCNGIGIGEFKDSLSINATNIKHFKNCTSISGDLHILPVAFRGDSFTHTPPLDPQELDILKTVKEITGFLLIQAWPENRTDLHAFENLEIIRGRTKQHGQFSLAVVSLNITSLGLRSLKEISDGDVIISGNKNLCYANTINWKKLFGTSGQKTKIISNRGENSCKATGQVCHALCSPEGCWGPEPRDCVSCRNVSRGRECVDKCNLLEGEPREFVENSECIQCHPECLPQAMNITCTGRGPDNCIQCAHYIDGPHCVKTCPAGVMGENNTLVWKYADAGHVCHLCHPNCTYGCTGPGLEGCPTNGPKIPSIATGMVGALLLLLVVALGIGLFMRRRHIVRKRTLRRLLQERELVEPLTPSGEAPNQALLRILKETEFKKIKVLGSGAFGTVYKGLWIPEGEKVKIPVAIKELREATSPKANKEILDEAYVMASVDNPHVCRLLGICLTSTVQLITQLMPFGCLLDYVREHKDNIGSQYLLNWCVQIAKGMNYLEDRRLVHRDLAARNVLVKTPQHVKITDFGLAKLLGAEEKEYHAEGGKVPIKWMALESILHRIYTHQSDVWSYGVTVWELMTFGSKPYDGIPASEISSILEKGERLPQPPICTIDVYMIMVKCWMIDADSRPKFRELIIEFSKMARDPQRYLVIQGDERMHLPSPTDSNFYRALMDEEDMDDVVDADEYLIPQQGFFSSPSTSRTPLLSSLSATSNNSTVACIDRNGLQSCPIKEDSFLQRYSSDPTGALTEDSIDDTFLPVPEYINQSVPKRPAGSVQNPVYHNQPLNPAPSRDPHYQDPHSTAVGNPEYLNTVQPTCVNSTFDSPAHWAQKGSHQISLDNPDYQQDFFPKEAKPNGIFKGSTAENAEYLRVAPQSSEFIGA

Structure (SMILES) | Activity [1] | IC50 (Plasmodium falciparum [2]) | other results
Cc1cc(Nc2nc(Nc3cccc(S(N)(=O)=O)c3)ncc2C#N)ccc1N1CCN(C)CC1 | 33% | – | –
Cc1cccc(Nc2ccnc(Nc3ccc(N4CCOCC4)cc3)n2)c1 | 74% | – | –
NC(=O)c1ccccc1Nc1ccnc(Nc2ccc(N3CCOCC3)cc2)n1 | 68% | 4.39 µM | –
CN1CCN(c2ccc(Nc3nccc(Nc4cccc(S(N)(=O)=O)c4)n3)cc2)CC1 | 80% | 7.25 µM | –
Cc1cccc(Nc2ccnc(Nc3ccc(N4CCN(C)CC4)cc3)n2)c1 | 94% | 0.431 µM | EC50 at 72 h [3]: 1 µM; IC50 [4]: 2.1 µM; EC50 at 72 h [5]: 7.1 µM; IC50 [6]: 11 µM; IC50 [7]: 140 nM
Cc1cc(Nc2nccc(Nc3ccccc3C(N)=O)n2)ccc1N1CCN(C)CC1 | 92% | 1.06 µM | –
CN1CCN(c2ccc(Nc3nccc(Nc4ccccc4C(N)=O)n3)cc2)CC1 | 91% | 1.5 µM | –
Cc1cc(Nc2nccc(Nc3cccc(S(N)(=O)=O)c3)n2)ccc1N1CCN(C)CC1 | 66% | 3.86 µM | EC50 at 72 h [3]: > 100 µM; IC50 [4]: 4.1 µM; EC50 at 72 h [5]: 4.2 µM; IC50 [6]: > 150 µM; IC50 [7]: 126 nM
Cc1cccc(Nc2ccnc(Nc3cccc(C)c3)n2)c1 | 94% | – | –
c1cc(Nc2ccc(N3CCOCC3)cc2)nc(Nc2ccc(N3CCOCC3)cc2)n1 | 25% | – | –
NS(=O)(=O)c1cccc(Nc2ccnc(Nc3ccc(N4CCOCC4)cc3)n2)c1 | 35% | 8.97 µM | EC50 at 72 h [3]: 37 µM; IC50 [4]: 7.1 µM; EC50 at 72 h [5]: 9.4 µM; IC50 [6]: > 100 µM; IC50 [7]: 129 nM
Cc1cc(Nc2ncc(C#N)c(Nc3cccc(S(C)(=O)=O)c3)n2)ccc1N1CCN(C)CC1 | 92% | 4.72 µM | –
Cc1cccc(Nc2ncc(C#N)c(Nc3cccc(C)c3)n2)c1 | 40% | – | –
Cc1cccc(Nc2ccnc(Nc3ccc(N4CCN(C)CC4)c(C)c3)n2)c1 | 94% | 0.647 µM | EC50 at 72 h [3]: 2 µM; IC50 [4]: 1.8 µM; EC50 at 72 h [5]: 3.5 µM; IC50 [6]: > 150 µM; IC50 [7]: 50 nM
Cc1cc(Nc2ncc(C#N)c(Nc3cccc(S(N)(=O)=O)c3)n2)ccc1N1CCN(C)CC1 | 94% | 5.56 µM | –
CNC(=O)c1cnc(Nc2ccc(N3CCOCC3)cc2)nc1Nc1cccc(OC(C)C)c1 | – | – | Activity [8]: 19%; IC50 (Plasmodium falciparum [9]): 759 nM
Cc1cccc(Nc2ncc(C(N)=O)c(Nc3cccc(C)c3)n2)c1 | 96% | – | –
Cc1cc(Nc2ncc(C#N)c(Nc3cccc(S(=O)(=O)NC(C)(C)C)c3)n2)ccc1N1CCN(C)CC1 | 31% | 4.56 µM | EC50 at 72 h [3]: 45.4 µM; IC50 [4]: > 100 µM; EC50 at 72 h [5]: > 100 µM; IC50 [6]: > 150 µM; IC50 [7]: > 100000 nM
COc1cnc(Nc2ccc(N3CCN(C)CC3)c(C)c2)nc1Nc1cccc(S(N)(=O)=O)c1 | 88% | 5.26 µM | –
CN1CCN(c2ccc(Nc3ncc(C#N)c(Nc4ccccc4C(N)=O)n3)cc2)CC1 | – | – | Activity [8]: 43%; IC50 (Plasmodium falciparum [9]): 40 nM
CNC(=O)c1cnc(Nc2ccc(N3CCN(C)CC3)cc2)nc1Nc1cccc([N+](=O)[O-])c1 | – | – | Activity [8]: 16%; IC50 (Plasmodium falciparum [9]): 138 nM
Cc1cc(Nc2ncc(C#N)c(Nc3ccccc3C(N)=O)n2)ccc1N1CCN(C)CC1 | 94% | 3.93 µM | Activity [8]: 99%; IC50 (Plasmodium falciparum [9]): 9 nM
O[C@@H](c1cc(C(F)(F)F)nc2c(C(F)(F)F)cccc12)[C@H]1CCCCN1 [(S,R)-MEFLOQUINE] | – | 0.07 µM | –
C[C@H]1[C@@H](O)O[C@@H]2O[C@@]3(C)CC[C@H]4[C@H](C)CC[C@@H]1[C@@]24OO3 [ARTENIMOL] | – | 0.00254 µM | –
CCN(CC)CCCC(C)Nc1ccnc2cc(Cl)ccc12 (stereo not drawn) [CHLOROQUINE] | 45% | – | –
